# Test results taken from ChEMBL document CHEMBL1145892, “2-Substitution of adenine nucleotide analogues containing a bicyclo[3.1.0]hexane ring system locked in a northern conformation: enhanced potency as P2Y1 receptor antagonists” (J Med Chem, 2003).
# Legend:
# P2Y purinoceptor 1 [1] = biological target: T1, P2Y purinoceptor 1 (Homo sapiens, UniProt P47900); test: Inhibition of [3H]5 binding to P2Y purinoceptor 1 expressed in Sf9 cells
# Summary of the method: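 Membranes were from Sf9 cells expressing human P2Y1 via recombinant baculovirus. They were incubated 30 min at 4 °C with [3H]5 (~20 nM or 10 nM as stated) across a wide analogue concentration range. Samples were filtered over glass-fiber with ice-cold 10 mM Tris pH 7.5/145 mM NaCl and counted by scintillation. Assays were triplicate, three experiments. Ki = IC50/(1+[L]/Kd), Kd 8 nM.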
# P2Y purinoceptor 1 [2] = biological target: T1, P2Y purinoceptor 1; test: Antagonistic activity against P2Y purinoceptor 1; format: functional
# Summary of the method: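 Human P2Y1 stably expressed in 1321N1 astrocytoma cells, labeled 18–24 h at 37 °C with 1.0 µCi [3H]myo-inositol in inositol-free DMEM. Inositol phosphate accumulation was stimulated by 30 nM 2MeSADP over 10 min at 37 °C with 10 mM LiCl. Total [3H]inositol phosphates were measured by anion exchange. IC50 came from a four-parameter logistic fit; ≥3 experiments, duplicate or triplicate.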
# T1 sequence (P47900 whole entry): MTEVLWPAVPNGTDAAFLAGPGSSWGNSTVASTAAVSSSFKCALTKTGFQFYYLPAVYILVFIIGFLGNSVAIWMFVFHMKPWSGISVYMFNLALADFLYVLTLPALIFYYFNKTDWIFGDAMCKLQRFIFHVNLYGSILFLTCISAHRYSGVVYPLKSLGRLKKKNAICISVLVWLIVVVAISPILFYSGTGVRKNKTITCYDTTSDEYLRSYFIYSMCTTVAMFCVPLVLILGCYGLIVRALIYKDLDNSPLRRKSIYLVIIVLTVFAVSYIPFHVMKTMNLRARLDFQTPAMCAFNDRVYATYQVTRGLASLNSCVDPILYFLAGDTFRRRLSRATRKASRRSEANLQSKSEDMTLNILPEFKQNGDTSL
Compound,Ki (P2Y purinoceptor 1 [1]) [nM],IC50 (P2Y purinoceptor 1 [2]) [nM]
CNc1nc([Se]C)nc2c1ncn2C1CC(OP(=O)(O)O)[C@]2(COP(=O)(O)O)C[C@H]12 (stereo partly specified),35,377
CNc1nc(Cl)nc2c1ncn2[C@H]1C[C@H](OP(=O)(O)O)[C@]2(COP(=O)(O)O)C[C@H]12,2.5,52
CNc1nc(SC)nc2c1ncn2[C@H]1C[C@H](OP(=O)(O)O)[C@]2(COP(=O)(O)O)C[C@H]12,91,221
CSc1nc(N)c2ncn([C@H]3C[C@H](OP(=O)(O)O)[C@]4(COP(=O)(O)O)C[C@H]34)c2n1,863,367
Nc1nc(I)nc2c1ncn2C1CC(OP(=O)(O)O)[C@]2(COP(=O)(O)O)C[C@H]12 (stereo partly specified),12.6,87
CNc1nc(C)nc2c1ncn2[C@H]1C[C@H](OP(=O)(O)O)[C@]2(COP(=O)(O)O)C[C@H]12,3.6,49
CNc1nc(Br)nc2c1ncn2C1CC(OP(=O)(O)O)[C@]2(COP(=O)(O)O)C[C@H]12 (stereo partly specified),5.1,37
CNc1ncnc2c1ncn2[C@H]1C[C@H](OP(=O)(O)O)[C@]2(COP(=O)(O)O)C[C@H]12,17.6,157
CNc1nc(F)nc2c1ncn2[C@H]1C[C@H](OP(=O)(O)O)[C@]2(COP(=O)(O)O)C[C@H]12,45,356
CCCC/C=C\c1nc(NC)c2ncn([C@H]3C[C@H](OP(=O)(O)O)[C@]4(COP(=O)(O)O)C[C@H]34)c2n1,430,2400
CCCCCCc1nc(NC)c2ncn([C@H]3C[C@H](OP(=O)(O)O)[C@]4(COP(=O)(O)O)C[C@H]34)c2n1,80,452
CNc1nc(I)nc2c1ncn2[C@H]1C[C@H](OP(=O)(O)O)[C@]2(COP(=O)(O)O)C[C@H]12,0.78,8.4
CCCC/C=C/c1nc(NC)c2ncn([C@H]3C[C@H](OP(=O)(O)O)[C@]4(COP(=O)(O)O)C[C@H]34)c2n1,330,1870
